Sampled rows, rich in hits. Any-hit rate of the full collection: about 1.4%.
HTR5A ag ctr: activates human HTR5A in OPRM1-OPRD1 agonist counter-screen | activation, % at 9.3 µM | 340,000 tested, 0.61% active | P47898 | HTR5A agonist assay, luminescence, cell-based; in the data active means activation mostly above about 9.5%, no sharp cut-off; inactive means mostly below about 7.6%;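 further: 0% = cells with vehicle only and 100% = reference agonist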
Target sequence (P47898 whole entry, looked up): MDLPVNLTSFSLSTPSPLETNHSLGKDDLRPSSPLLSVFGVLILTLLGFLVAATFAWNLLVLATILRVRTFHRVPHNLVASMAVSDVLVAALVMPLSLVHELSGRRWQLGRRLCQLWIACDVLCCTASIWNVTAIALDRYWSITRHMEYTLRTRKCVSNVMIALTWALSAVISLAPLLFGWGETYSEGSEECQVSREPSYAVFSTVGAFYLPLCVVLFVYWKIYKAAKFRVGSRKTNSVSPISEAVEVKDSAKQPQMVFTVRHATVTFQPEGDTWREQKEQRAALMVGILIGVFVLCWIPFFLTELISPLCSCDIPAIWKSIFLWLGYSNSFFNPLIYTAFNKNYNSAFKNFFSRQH
OPRM1-OPRD1 ag: OPRM1-OPRD1 heterodimerization agonism. 340,000 tested, 0.3% active. activation, % at 9.3 µM. cells, luminescence; in the data active means activation above about 18%;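 further: 0% = vehicle-treated cells and 100% = reference agonist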
HTR5A inv ctr: counter-screen for OPRM1-OPRD1 inverse agonists: human HTR5A inverse agonism. HTR5A cell line, luminescence. AID 504634. inhibition, % at 9.3 µM. 340,000 tested, 0.083% active; in the data active means inhibition mostly above about 23%, no sharp cut-off; inactive means mostly below about 18%;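 further: 0% = cells with DMSO and 100% = no-cell wells with DMSO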
MOR-DOR inv ag: inverse agonists of human mu-delta opioid receptor heterodimerization; cell-based MOR-DOR heterodimer luminescence, inverse agonism; inhibition, % at 9.3 µM; P35372+P41143; 340,000 tested, 0.21% active; AID 504357; in the data active means inhibition above about 22%, passing the limit was not always enough;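 further: 0% = cells with DMSO and 100% = wells without cells with DMSO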
Lipid droplet: modulators of hepatic lipid droplet formation; inhibition, % at 6.5 µM; 240,000 tested, 0.4% active; AML12 mouse hepatocytes, oleate lipid droplets, BODIPY imaging;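 active means lipid droplet intensity inhibited by at least 50%, with more than 500 cells counted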
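Material: mouse AML12 hepatocyte cell line, fixed after treatment; Timing: compound with oleate, overnight; Technique: high-content imaging of BODIPY-stained droplets and DAPI nuclei; Probe or stimulus: oleate, 100 µM final; Dosing: compound at 6.5 µM only.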
Hep lipid conf: confirmation of inhibitors of hepatic lipid droplet formation; shares compounds with Lipid droplet; AML12 mouse hepatocytes, BODIPY lipid droplet imaging; droplets induced with 100 µM oleic acid; inhibition, % at 5.2 µM; 870 tested, 65% active; AID 463183;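 active means inhibition of lipid droplet metric at least 50%, with more than 300 cells in each of four replicates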;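 further: plate controls were DMSO with oleic acid for no effect and 5 µM Triacsin-C for full effect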
AML12 tox img: AML12 hepatocyte cytotoxicity (counter-screen) | AID 463200 | AML12 mouse hepatocytes, DAPI nuclear morphology cytotoxicity imaging; hits give high values; cells fed 100 µM oleate overnight | 870 tested, 3% active | z-score at 5 µM | shares compounds with Lipid droplet; in the data active means z-score above about 6.3;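 further: compound exposure lasted overnight at 37 °C before fixation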
AML12 tox conf: confirmation of cytotoxicity in AML12 mouse hepatocytes; AML12 mouse hepatocyte viability, ATP luminescence; cells loaded with 100 µM oleic acid; 530 tested, under 10 active; cytotoxicity, % at 50 µM; AID 463219; shares compounds with Lipid droplet;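 active means cytotoxicity above 50% in each of four replicates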;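 further: compound exposure lasted overnight at 37 °C before the ATP read; 0% = DMSO-treated cells and 100% = wells with no cells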
Active calls of the source: *.

What do the screens show for `COc1ccc(-n2nnnc2/C=C\Nc2ccc(C)cc2)cc1`?
HTR5A ag ctr: -2; OPRM1-OPRD1 ag: -1; HTR5A inv ctr: 11; MOR-DOR inv ag: 6

How did Oc1c(/C=C/C=C/C=Nc2ccccc2)sc(=S)n1Cc1ccccc1 do in these assays?
Lipid droplet: 74*; Hep lipid conf: 76*; AML12 tox img: 0.81; AML12 tox conf: 28

How did COc1cccc(CNC(=O)CCCc2c[nH]c3ccccc23)c1 do in these assays?
HTR5A ag ctr: 5; OPRM1-OPRD1 ag: -3; HTR5A inv ctr: -20; MOR-DOR inv ag: 15; Lipid droplet: 64*; Hep lipid conf: 69*; AML12 tox img: 0.22; AML12 tox conf: 17

How did COc1ccc(C(=O)CCC(=O)Nc2ccc(N3CCCCC3)cc2)cc1OC do in these assays?
HTR5A ag ctr: 1; OPRM1-OPRD1 ag: -3; HTR5A inv ctr: -3; MOR-DOR inv ag: 18; Lipid droplet: 92*; Hep lipid conf: 108*; AML12 tox img: 0.0011; AML12 tox conf: 11

What do the screens show for `CN(C)C(=O)CCc1ccc2c3c([nH]c2c1)[C@]1(CCC2CCCC2)[C@@H](C(=O)N2CCOCC2)C[C@H](CC(=O)NC(C)(C)C)C(=O)N1CC3`?
HTR5A ag ctr: 5; OPRM1-OPRD1 ag: -3; HTR5A inv ctr: -19; MOR-DOR inv ag: 15

How did COCc1nc2ccccc2n1CCc1ccccc1 do in these assays?
HTR5A ag ctr: 2; OPRM1-OPRD1 ag: -1; HTR5A inv ctr: -7; MOR-DOR inv ag: 6; Lipid droplet: 2

Results for Cc1ccc(NC(=O)CN2C(=O)N/C(=C/c3ccc(N4CCOCC4)cc3)C2=O)cc1 ?
HTR5A ag ctr: 0; OPRM1-OPRD1 ag: -3; HTR5A inv ctr: 0; MOR-DOR inv ag: 16; Lipid droplet: -6

How did c1cc2c(cc1-c1csc(NNC3=NCCCCC3)n1)OCCO2 do in these assays?
Lipid droplet: 90*; Hep lipid conf: 100*; AML12 tox img: -0.51; AML12 tox conf: 39

Results for COc1cc(CNCCc2c[nH]c3ccccc23)ccc1OCc1ccccc1F ?
HTR5A ag ctr: -3; OPRM1-OPRD1 ag: -1; HTR5A inv ctr: 2; MOR-DOR inv ag: 6

What do the screens show for `COc1cccc(CNS(=O)(=O)c2ccc(S(=O)(=O)NC3CC3)cc2)c1`?
HTR5A ag ctr: 14; OPRM1-OPRD1 ag: -2; HTR5A inv ctr: -37; MOR-DOR inv ag: 13; Lipid droplet: 80*; Hep lipid conf: 108*; AML12 tox img: 0.015; AML12 tox conf: 16

Results for CC(=O)C(Cc1ccccc1)NC(=O)COC(=O)c1cccc(C)c1[N+](=O)[O-] (stereo not given) ?
HTR5A ag ctr: -4; OPRM1-OPRD1 ag: -1; HTR5A inv ctr: 9; MOR-DOR inv ag: 4

Results for CNC(=O)CCC(=O)Nc1ccc(C)cc1 ?
HTR5A ag ctr: 2; OPRM1-OPRD1 ag: 0; HTR5A inv ctr: -6; MOR-DOR inv ag: -3; Lipid droplet: -4

What do the screens show for `CCOc1ccc(CC(=O)Nc2ccc(NC(=O)c3ccco3)cc2)cc1OCC`?
HTR5A ag ctr: 0; OPRM1-OPRD1 ag: -4; HTR5A inv ctr: 0; MOR-DOR inv ag: 19; Lipid droplet: 57*; Hep lipid conf: 98*; AML12 tox img: -0.086; AML12 tox conf: 9

How did COc1ccc(NS(=O)(=O)c2cccc(C(=O)NCC(c3ccccc3)N(C)C)c2)cc1 (stereo not given) do in these assays?
HTR5A ag ctr: 1; OPRM1-OPRD1 ag: 3; HTR5A inv ctr: 0; MOR-DOR inv ag: -18

What do the screens show for `Cc1c(S(=O)(=O)c2ccccn2)c(N)n(Cc2ccccc2)c1C`?
Lipid droplet: 61*; Hep lipid conf: 8; AML12 tox img: -0.61

What do the screens show for `CCc1c(C#N)c(SCCC(=O)Nc2cccc(OC)c2)nc2c1C(=O)CC(C)(C)C2`?
HTR5A ag ctr: 2; OPRM1-OPRD1 ag: 0; HTR5A inv ctr: -15; MOR-DOR inv ag: -2; Lipid droplet: 58*; Hep lipid conf: 101*; AML12 tox img: 0.69; AML12 tox conf: 3

How did CCOc1ccc(CCNC(=O)COC(=O)c2cccnc2OCC)cc1OCC do in these assays?
HTR5A ag ctr: 1; OPRM1-OPRD1 ag: -2; HTR5A inv ctr: -20; MOR-DOR inv ag: 14; Lipid droplet: 98*; Hep lipid conf: 105*; AML12 tox img: -0.53; AML12 tox conf: 9

How did COC(=O)c1ccc(-c2noc(CN(C)CC3CCCCO3)n2)cc1 (stereo not given) do in these assays?
HTR5A ag ctr: 1; OPRM1-OPRD1 ag: -1; HTR5A inv ctr: -3; MOR-DOR inv ag: 4; Lipid droplet: 50*; Hep lipid conf: 8; AML12 tox img: 0.057

What do the screens show for `CN(CC(=O)Nc1ccccc1Br)C(=O)C(Cc1ccccc1)NC(=O)c1ccccc1` (stereo not given)?
HTR5A ag ctr: 3; OPRM1-OPRD1 ag: -3; HTR5A inv ctr: -7; MOR-DOR inv ag: 15; Lipid droplet: 0

Results for COc1ccc(C(=O)Nc2ccc(Cl)cc2C(=O)NCc2ccco2)cc1 ?
HTR5A ag ctr: -2; OPRM1-OPRD1 ag: -1; HTR5A inv ctr: 13; MOR-DOR inv ag: 6; Lipid droplet: -14

What do the screens show for `CCOC(=O)[C@@H]1[C@H]2COc3ccc(Br)cc3[C@@H]2N2C(=O)N(c3ccc(C(F)(F)F)cc3)C(=O)[C@@]12C`?
HTR5A ag ctr: -1; OPRM1-OPRD1 ag: 2; HTR5A inv ctr: -6; MOR-DOR inv ag: -9; Lipid droplet: 52*; Hep lipid conf: 76*; AML12 tox img: -0.14; AML12 tox conf: 5

How did CCN(CC)C(=O)CC(c1ccc(OC)cc1)c1c(OC)cc(OC)c2ccc(=O)oc12 (stereo not given) do in these assays?
HTR5A ag ctr: -3; OPRM1-OPRD1 ag: -2; HTR5A inv ctr: -1; MOR-DOR inv ag: 12; Lipid droplet: 64*; Hep lipid conf: 9; AML12 tox img: 0.45

What do the screens show for `O=Nc1c(-c2c(O)[nH]c3cc(Br)ccc23)[nH]c2ccccc12`?
HTR5A ag ctr: 0; OPRM1-OPRD1 ag: 1; HTR5A inv ctr: -1; MOR-DOR inv ag: -6; Lipid droplet: 75*; Hep lipid conf: 112*; AML12 tox img: 2.5; AML12 tox conf: 67*

What do the screens show for `Cc1oc2c(cc(NS(=O)(=O)c3cccs3)c3ccccc32)c1C(=O)OC(C)C`?
HTR5A ag ctr: 7; OPRM1-OPRD1 ag: 3; HTR5A inv ctr: -1; MOR-DOR inv ag: -15; Lipid droplet: 68*; Hep lipid conf: 89*; AML12 tox img: 0.021; AML12 tox conf: 5

What do the screens show for `O=C(Nc1nc(-c2ccccc2)cs1)C1CCCCN1S(=O)(=O)c1ccccc1` (stereo not given)?
HTR5A ag ctr: -5; OPRM1-OPRD1 ag: 3; HTR5A inv ctr: 12; MOR-DOR inv ag: -20; Lipid droplet: 41
